Data reported in ChEMBL document CHEMBL1177647, “Synthesis and characterization of novel phenylindoles as potential probes for imaging of β-amyloid plaques in the brain” (Bioorg Med Chem, 2010).
Blank lines part the entries; values can stand above or below the compound they belong to.

Tests used:
[1] = Displacement of [125I]IMPY from amyloid beta42 by gamma counting
Brain [2] = assay: In vivo binding affinity to amyloid beta 42 in Tg2576 mouse brain by neuropathological staining; type: ADME, organism-based
Intestine [3] = assay: Biodistribution in ddY mouse intestine at 0.2 to 0.4 uCi, iv after 2 mins; type: ADME, organism-based; conditions: in vivo
How it was run: (§1)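 Radiotracer (0.2–0.4 μCi) given as a single tail-vein injection of 100 μL saline containing 10 μL ethanol to normal ddY mice (5 weeks old, 25–30 g). Mice were sacrificed at set times after injection. Organs were excised and weighed, and radioactivity was counted in an automatic gamma counter.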

Heart [4] = assay: Biodistribution in ddY mouse heart at 0.2 to 0.4 uCi, iv after 10 mins; type: ADME, organism-based; conditions: in vivo; how it was run: as §1
Stomach [5] = assay: Biodistribution in ddY mouse stomach at 0.2 to 0.4 uCi, iv after 60 mins measured per gram of organ; type: ADME, organism-based; conditions: in vivo, 1 h; how it was run: as §1
Spleen [6] = assay: Biodistribution in ddY mouse spleen at 0.2 to 0.4 uCi, iv after 10 mins; type: ADME, organism-based; conditions: in vivo; how it was run: as §1
Spleen [7] = assay: Biodistribution in ddY mouse spleen at 0.2 to 0.4 uCi, iv after 2 mins; type: ADME, organism-based; conditions: in vivo; how it was run: as §1
Blood [8] = assay: Biodistribution in ddY mouse blood at 0.2 to 0.4 uCi, iv after 10 mins; type: ADME, organism-based; conditions: in vivo; how it was run: as §1
Liver [9] = assay: Biodistribution in ddY mouse liver at 0.2 to 0.4 uCi, iv after 60 mins; type: ADME, organism-based; conditions: in vivo, 1 h; how it was run: as §1
Intestine [10] = assay: Biodistribution in ddY mouse intestine at 0.2 to 0.4 uCi, iv after 10 mins; type: ADME, organism-based; conditions: in vivo; how it was run: as §1
Liver [11] = assay: Biodistribution in ddY mouse liver at 0.2 to 0.4 uCi, iv after 30 mins; type: ADME, organism-based; conditions: in vivo, 0.5 h; how it was run: as §1
Blood [12] = assay: Biodistribution in ddY mouse blood at 0.2 to 0.4 uCi, iv after 60 mins; type: ADME, organism-based; conditions: in vivo, 1 h; how it was run: as §1
Heart [13] = assay: Biodistribution in ddY mouse heart at 0.2 to 0.4 uCi, iv after 30 mins; type: ADME, organism-based; conditions: in vivo, 0.5 h; how it was run: as §1
Liver [14] = assay: Biodistribution in ddY mouse liver at 0.2 to 0.4 uCi, iv after 2 mins; type: ADME, organism-based; conditions: in vivo; how it was run: as §1
Pancreas [15] = assay: Biodistribution in ddY mouse pancreas at 0.2 to 0.4 uCi, iv after 2 mins; type: ADME, organism-based; conditions: in vivo; how it was run: as §1
Stomach [16] = assay: Biodistribution in ddY mouse stomach at 0.2 to 0.4 uCi, iv after 30 mins measured per gram of organ; type: ADME, organism-based; conditions: in vivo, 0.5 h; how it was run: as §1
Heart [17] = assay: Biodistribution in ddY mouse heart at 0.2 to 0.4 uCi, iv after 2 mins; type: ADME, organism-based; conditions: in vivo; how it was run: as §1
Pancreas [18] = assay: Biodistribution in ddY mouse pancreas at 0.2 to 0.4 uCi, iv after 60 mins; type: ADME, organism-based; conditions: in vivo, 1 h; how it was run: as §1
Intestine [19] = assay: Biodistribution in ddY mouse intestine at 0.2 to 0.4 uCi, iv after 30 mins; type: ADME, organism-based; conditions: in vivo, 0.5 h; how it was run: as §1
Kidney [20] = assay: Biodistribution in ddY mouse kidney at 0.2 to 0.4 uCi, iv after 2 mins; type: ADME, organism-based; conditions: in vivo; how it was run: as §1
Stomach [21] = assay: Biodistribution in ddY mouse stomach at 0.2 to 0.4 uCi, iv after 10 mins measured per gram of organ; type: ADME, organism-based; conditions: in vivo; how it was run: as §1
Kidney [22] = assay: Biodistribution in ddY mouse kidney at 0.2 to 0.4 uCi, iv after 60 mins; type: ADME, organism-based; conditions: in vivo, 1 h; how it was run: as §1
Brain [23] = assay: Biodistribution in ddY mouse brain at 0.2 to 0.4 uCi, iv after 2 mins; type: ADME, organism-based; conditions: in vivo; how it was run: as §1
Brain [24] = assay: Biodistribution in ddY mouse brain at 0.2 to 0.4 uCi, iv after 60 mins; type: ADME, organism-based; conditions: in vivo, 1 h; how it was run: as §1
Stomach [25] = assay: Biodistribution in ddY mouse stomach at 0.2 to 0.4 uCi, iv after 2 mins measured per gram of organ; type: ADME, organism-based; conditions: in vivo; how it was run: as §1
Spleen [26] = assay: Biodistribution in ddY mouse spleen at 0.2 to 0.4 uCi, iv after 60 mins; type: ADME, organism-based; conditions: in vivo, 1 h; how it was run: as §1
Pancreas [27] = assay: Biodistribution in ddY mouse pancreas at 0.2 to 0.4 uCi, iv after 30 mins; type: ADME, organism-based; conditions: in vivo, 0.5 h; how it was run: as §1
Brain [28] = assay: Biodistribution in ddY mouse brain at 0.2 to 0.4 uCi, iv after 10 mins; type: ADME, organism-based; conditions: in vivo; how it was run: as §1
Heart [29] = assay: Biodistribution in ddY mouse heart at 0.2 to 0.4 uCi, iv after 60 mins; type: ADME, organism-based; conditions: in vivo, 1 h; how it was run: as §1
Blood [30] = assay: Biodistribution in ddY mouse blood at 0.2 to 0.4 uCi, iv after 2 mins; type: ADME, organism-based; conditions: in vivo; how it was run: as §1
Intestine [31] = assay: Biodistribution in ddY mouse intestine at 0.2 to 0.4 uCi, iv after 60 mins; type: ADME, organism-based; conditions: in vivo, 1 h; how it was run: as §1
Spleen [32] = assay: Biodistribution in ddY mouse spleen at 0.2 to 0.4 uCi, iv after 30 mins; type: ADME, organism-based; conditions: in vivo, 0.5 h; how it was run: as §1
Kidney [33] = assay: Biodistribution in ddY mouse kidney at 0.2 to 0.4 uCi, iv after 10 mins; type: ADME, organism-based; conditions: in vivo; how it was run: as §1
Blood [34] = assay: Biodistribution in ddY mouse blood at 0.2 to 0.4 uCi, iv after 30 mins; type: ADME, organism-based; conditions: in vivo, 0.5 h; how it was run: as §1
Brain [35] = assay: Biodistribution in ddY mouse brain at 0.2 to 0.4 uCi, iv after 30 mins; type: ADME, organism-based; conditions: in vivo, 0.5 h; how it was run: as §1
Kidney [36] = assay: Biodistribution in ddY mouse kidney at 0.2 to 0.4 uCi, iv after 30 mins; type: ADME, organism-based; conditions: in vivo, 0.5 h; how it was run: as §1
Pancreas [37] = assay: Biodistribution in ddY mouse pancreas at 0.2 to 0.4 uCi, iv after 10 mins; type: ADME, organism-based; conditions: in vivo; how it was run: as §1
Liver [38] = assay: Biodistribution in ddY mouse liver at 0.2 to 0.4 uCi, iv after 10 mins; type: ADME, organism-based; conditions: in vivo; how it was run: as §1

SMILES: OCCOc1ccc(-c2cc3cc(I)ccc3[nH]2)cc1
Ki [1]: 25.9 nM

SMILES: CN(C)c1ccc(-c2cc3cc([125I])ccc3[nH]2)cc1
Drug uptake (Intestine [3]): 1.8 % ID/g
Drug uptake (Heart [4]): 4.82 % ID/g
Drug uptake (Stomach [5]): 16.26 %ID
Drug uptake (Spleen [6]): 3.28 % ID/g
Drug uptake (Spleen [7]): 4.13 % ID/g
Drug uptake (Blood [8]): 4.53 % ID/g
Drug uptake (Liver [9]): 3.24 % ID/g
Drug uptake (Intestine [10]): 3.09 % ID/g
Drug uptake (Liver [11]): 3.55 % ID/g
Drug uptake (Blood [12]): 3.29 % ID/g
Drug uptake (Heart [13]): 1.87 % ID/g
Drug uptake (Liver [14]): 10.2 % ID/g
Drug uptake (Pancreas [15]): 5.21 % ID/g
Drug uptake (Stomach [16]): 17.77 %ID
Drug uptake (Heart [17]): 8.08 % ID/g
Drug uptake (Pancreas [18]): 2.3 % ID/g
Drug uptake (Intestine [19]): 4.52 % ID/g
Drug uptake (Kidney [20]): 9.49 % ID/g
Drug uptake (Stomach [21]): 10.65 %ID
Drug uptake (Kidney [22]): 4.71 % ID/g
Drug uptake (Brain [23]): 1.19 % ID/g
Drug uptake (Brain [24]): 0.71 % ID/g
Drug uptake (Stomach [25]): 4.03 %ID
Drug uptake (Spleen [26]): 2.24 % ID/g
Drug uptake (Pancreas [27]): 3.1 % ID/g
Drug uptake (Brain [28]): 1.19 % ID/g
Drug uptake (Heart [29]): 1.84 % ID/g
Drug uptake (Blood [30]): 6.18 % ID/g
Drug uptake (Intestine [31]): 6.08 % ID/g
Drug uptake (Spleen [32]): 2.6 % ID/g
Drug uptake (Kidney [33]): 4.46 % ID/g
Drug uptake (Blood [34]): 3.68 % ID/g
Drug uptake (Brain [35]): 0.96 % ID/g
Drug uptake (Kidney [36]): 4.58 % ID/g
Drug uptake (Pancreas [37]): 4.13 % ID/g
Drug uptake (Liver [38]): 5.14 % ID/g

SMILES: COc1ccc(-c2cc3cc([125I])ccc3[nH]2)cc1
Drug uptake (Intestine [3]): 1.9 % ID/g
Drug uptake (Heart [4]): 2.97 % ID/g
Drug uptake (Stomach [5]): 3.06 %ID
Drug uptake (Spleen [6]): 3.43 % ID/g
Drug uptake (Spleen [7]): 4.22 % ID/g
Drug uptake (Blood [8]): 1.97 % ID/g
Drug uptake (Liver [9]): 8.22 % ID/g
Drug uptake (Intestine [10]): 6.85 % ID/g
Drug uptake (Liver [11]): 10.38 % ID/g
Drug uptake (Blood [12]): 0.74 % ID/g
Drug uptake (Heart [13]): 1.47 % ID/g
Drug uptake (Liver [14]): 17.81 % ID/g
Drug uptake (Pancreas [15]): 4.54 % ID/g
Drug uptake (Stomach [16]): 2.67 %ID
Drug uptake (Heart [17]): 7.72 % ID/g
Drug uptake (Pancreas [18]): 1.29 % ID/g
Drug uptake (Intestine [19]): 12.32 % ID/g
Drug uptake (Kidney [20]): 8.76 % ID/g
Drug uptake (Stomach [21]): 1.38 %ID
Drug uptake (Kidney [22]): 2.05 % ID/g
Drug uptake (Brain [23]): 2.11 % ID/g
Drug uptake (Brain [24]): 1.16 % ID/g
Drug uptake (Stomach [25]): 0.72 %ID
Drug uptake (Spleen [26]): 2.02 % ID/g
Drug uptake (Pancreas [27]): 1.95 % ID/g
Drug uptake (Brain [28]): 2.07 % ID/g
Drug uptake (Heart [29]): 1.06 % ID/g
Drug uptake (Blood [30]): 3.59 % ID/g
Drug uptake (Intestine [31]): 20.35 % ID/g
Drug uptake (Spleen [32]): 2.96 % ID/g
Drug uptake (Kidney [33]): 4.96 % ID/g
Drug uptake (Blood [34]): 1.38 % ID/g
Drug uptake (Brain [35]): 1.36 % ID/g
Drug uptake (Kidney [36]): 2.89 % ID/g
Drug uptake (Pancreas [37]): 3.94 % ID/g
Drug uptake (Liver [38]): 13.96 % ID/g

Continued, values first:

Ki [1]: 27 nM
SMILES: CNc1ccc(-c2cc3cc(I)ccc3[nH]2)cc1

Activity (Brain [2]): Active
Ki [1]: 20.2 nM
SMILES: COc1ccc(-c2cc3cc(I)ccc3[nH]2)cc1
